According to ChEMBL document CHEMBL4028903 (J Med Chem, 2017):
Active and inactive are the calls of the source. No cut-off for these calls is given here.

Legend:
[1] = Dissociation constant, pKa of compound; format: physicochemical
[2] = AUC in rat at 10 mg/kg, po administered via gavage by LC-MS/MS analysis; format: ADME, organism-based; settings: in vivo
In short: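 Rats were dosed IV as a solution in 75% PEG300:25% D5W, or orally as a suspension in 0.5% methylcellulose, 0.5% Tween80 and 99% water.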

Rattus norvegicus [3] = test: In vivo agonist activity at FXR in po dosed Sprague-Dawley rat assessed as induction of BSEP mRNA level in liver administered as single dose after 7 hrs post dose by qPCR analysis; format: functional, organism-based
Rattus norvegicus [4] = test: In vivo agonist activity at FXR in Sprague-Dawley rat assessed as induction of SHP mRNA level in liver at 0.01 mg/kg, po qd for 14 days measured 7 hrs post last dose on day 14 by qPCR analysis; format: functional, organism-based
Rattus norvegicus [5] = test: In vivo agonist activity at FXR in Sprague-Dawley rat assessed as induction of BSEP mRNA level in liver at 0.003 mg/kg, po qd for 14 days measured 7 hrs post last dose on day 14 by qPCR analysis; format: functional, organism-based
Rattus norvegicus [6] = test: In vivo agonist activity at FXR in po dosed Sprague-Dawley rat assessed as downregulation of CYP8B1 mRNA level in liver administered once daily for 14 days measured 7 hrs post last dose on day 14 by qPCR analysis; format: functional
Rattus norvegicus [7] = test: In vivo agonist activity at FXR in po dosed Sprague-Dawley rat assessed as induction of FGF15 mRNA level in ileum administered once daily for 14 days measured 7 hrs post last dose on day 14 by qPCR analysis; format: functional
Rattus norvegicus [8] = test: In vivo agonist activity at FXR in Sprague-Dawley rat assessed as serum triglyceride level at 0.3 mg/kg, po administered once daily for 14 days measured 24 hrs post last dose; format: functional
[9] = Drug uptake in Sprague-Dawley rat plasma at 0.3 mg/kg, po qd administered via gavage measured 1 hr post last dose on day 14 by LC-MS/MS analysis; format: ADME, organism-based
[10] = Drug uptake in Sprague-Dawley rat plasma at 0.1 mg/kg, po qd administered via gavage measured 1 hr post last dose on day 14 by LC-MS/MS analysis; format: ADME, organism-based
[11] = Drug uptake in Sprague-Dawley rat liver at 0.01 mg/kg, po qd administered via gavage measured 1 hr post last dose on day 14 by LC-MS/MS analysis; format: ADME, organism-based; settings: read-out: Drug uptake
In short: (§1)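 Drug concentration in liver was quantified from tissue homogenates, so these are total levels. Unbound liver concentration was not determined.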

[12] = Drug uptake in Sprague-Dawley rat liver at 0.003 mg/kg, po qd administered via gavage measured 7 hrs post last dose on day 14 by LC-MS/MS analysis; format: ADME, organism-based; settings: read-out: Drug uptake; in short: as §1
[13] = Drug uptake in Sprague-Dawley rat plasma at 0.003 mg/kg, po qd administered via gavage measured 7 hrs post last dose on day 14 by LC-MS/MS analysis; format: ADME, organism-based
Rattus norvegicus [14] = test: Dose normalized AUC (0 to 24 hrs) in Sprague-Dawley rat at 3 mg/kg, po qd administered via gavage measured on day 11 by LC-MS/MS analysis; format: ADME, organism-based; settings: in vivo
Rattus norvegicus [15] = test: Dose normalized AUC (0 to 24 hrs) in Sprague-Dawley rat at 1 mg/kg, po qd administered via gavage measured on day 11 by LC-MS/MS analysis; format: ADME, organism-based; settings: in vivo
Rattus norvegicus [16] = test: Dose normalized AUC (0 to 24 hrs) in Sprague-Dawley rat at 1 mg/kg, po qd administered via gavage measured on day 1 by LC-MS/MS analysis; format: ADME, organism-based; settings: in vivo
Rattus norvegicus [17] = test: Dose normalized AUC (0 to 24 hrs) in Sprague-Dawley rat at 0.3 mg/kg, po qd administered via gavage measured on day 1 by LC-MS/MS analysis; format: ADME, organism-based; settings: in vivo
Rattus norvegicus [18] = test: Dose normalized AUC (0 to 24 hrs) in Sprague-Dawley rat at 0.1 mg/kg, po qd administered via gavage measured on day 1 by LC-MS/MS analysis; format: ADME, organism-based; settings: in vivo
Rattus norvegicus [19] = test: Dose normalized AUC (0 to 24 hrs) in Sprague-Dawley rat at 0.01 mg/kg, po qd administered via gavage measured on day 1 by LC-MS/MS analysis; format: ADME, organism-based; settings: in vivo
[20] = AUC (0 to 24 hrs) in Sprague-Dawley rat at 1 mg/kg, po qd administered via gavage measured on day 1 by LC-MS/MS analysis; format: ADME, organism-based; parameters: dose 1 mg/kg, time < 24 hr, route oral; settings: in vivo
[21] = AUC (0 to 24 hrs) in Sprague-Dawley rat at 0.03 mg/kg, po qd administered via gavage measured on day 1 by LC-MS/MS analysis; format: ADME, organism-based; parameters: time < 24 hr, dose 0.03 mg/kg, route oral; settings: in vivo
[22] = AUC (0 to 24 hrs) in Sprague-Dawley rat at 0.01 mg/kg, po qd administered via gavage measured on day 1 by LC-MS/MS analysis; format: ADME, organism-based; parameters: dose 0.01 mg/kg, time < 24 hr, route oral; settings: in vivo
[23] = Cmax in Sprague-Dawley rat at 1 mg/kg, po qd administered via gavage measured on day 1 by LC-MS/MS analysis; format: ADME, organism-based; parameters: dose 1 mg/kg, route oral; settings: in vivo
[24] = Cmax in Sprague-Dawley rat at 0.01 mg/kg, po qd administered via gavage measured on day 1 by LC-MS/MS analysis; format: ADME, organism-based; parameters: dose 0.01 mg/kg, route oral; settings: in vivo
[25] = Volume of distribution at steady state in mouse at 5 mg/kg, iv or 10 mg/kg, po administered via gavage by LC-MS/MS analysis; format: ADME, organism-based; settings: in vivo, read-out: Vdss
In short: (§2)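 IV dosing used a solution in 75% PEG300:25% D5W for mouse and rat, and a solution in 20% PEG300, 5% solutol, 75% carbonate buffer pH 8 for dog. PO dosing used a suspension in 0.5% methylcellulose, 0.5% Tween80, 99% water for all three species.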

[26] = Volume of distribution at steady state in rat at 3 mg/kg, iv or 1 mg/kg, po administered via gavage by LC-MS/MS analysis; format: ADME, organism-based; settings: in vivo, read-out: Vdss; in short: as §2
[27] = Half life in rat at 3 mg/kg, iv by LC-MS/MS analysis; format: ADME, organism-based; settings: in vivo
In short: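 Single IV dose given as a solution. Mouse and rat received it in 75% PEG300:25% D5W. Dog received it in 20% PEG300, 5% solutol and 75% carbonate buffer pH = 8. Plasma was sampled for PK parameters.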

[28] = AUC in dog at 2 mg/kg, po administered via gavage by LC-MS/MS analysis; format: ADME, organism-based, Canis lupus familiaris; settings: in vivo
In short: (§3)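 Single oral dose given as a suspension in 0.5% methylcellulose, 0.5% Tween80 and 99% water. Doses were 10 mg/kg in mouse, 1 mg/kg in rat and 2 mg/kg in dog.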

[29] = Oral bioavailability in mouse at 10 mg/kg administered via gavage by LC-MS/MS analysis; format: ADME, organism-based; settings: in vivo; in short: as §2
[30] = Oral bioavailability in dog at 2 mg/kg administered via gavage by LC-MS/MS analysis; format: ADME, organism-based, Canis lupus familiaris; settings: in vivo; in short: as §2
[31] = Drug uptake in Sprague-Dawley rat plasma at 1 mg/kg, po qd administered via gavage measured 7 hrs post last dose on day 14 by LC-MS/MS analysis; format: ADME, organism-based
[32] = Drug uptake in Sprague-Dawley rat plasma at 3 mg/kg, po qd administered via gavage measured 1 hr post last dose on day 14 by LC-MS/MS analysis; format: ADME, organism-based
[33] = Cmax in rat at 1 mg/kg, po administered via gavage by LC-MS/MS analysis; format: ADME, organism-based; parameters: dose 1 mg/kg, route oral; settings: in vivo; in short: as §3

O=C(O)c1cc(F)c2nc(N3C4CCC3CC(OCc3c(-c5ccccc5OC(F)(F)F)noc3C3CC3)C4)sc2c1 (stereo not drawn)
pKa [1]: 4
AUC [2]: 6.04 µM·h
Activity (Rattus norvegicus [3]): Dose-dependent effect
Activity (Rattus norvegicus [4]): Active
Activity (Rattus norvegicus [5]): Active
ED50 (Rattus norvegicus [6]): 0.01 mg/kg
ED50 (Rattus norvegicus [7]): 0.05 mg/kg
Activity (Rattus norvegicus [8]): 79%
concentration at 1 h [9]: 6.84 nM
concentration at 1 h [10]: 3.95 nM
concentration at 1 h [11]: 8.35 nM
concentration at 7 h [12]: 2.3 nM
concentration at 7 h [13]: 0.12 nM
AUC/dose (Rattus norvegicus [14]): 563 nM·h
AUC/dose (Rattus norvegicus [15]): 562 nM·h
AUC/dose (Rattus norvegicus [16]): 461 nM·h
AUC/dose (Rattus norvegicus [17]): 390 nM·h
AUC/dose (Rattus norvegicus [18]): 410 nM·h
AUC/dose (Rattus norvegicus [19]): 443 nM·h
AUC(0-t) at 24 h [20]: 0.461 µM·h
AUC(0-t) at 24 h [21]: 0.015 µM·h
AUC(0-t) at 24 h [22]: 0.004 µM·h
Cmax [23]: 39.3 nM
Cmax [24]: 0.44 nM
Vd [25]: 0.7 L/kg
Vd [26]: 0.72 L/kg
half-life [27]: 3.7 h
AUC [28]: 3.66 µM·h
bioavailability [29]: 9.2%
bioavailability [30]: 10%
concentration at 7 h [31]: 40.5 nM
concentration at 1 h [32]: 62.6 nM
Cmax [33]: 53 nM
